High-throughput results deposited in PubChem by SRMLSC.
HUVEC inhibit: blocks proliferation of human endothelial cells | HUVEC proliferation, CellTiter-Glo luminescence, 72 h; active compounds read low | viability, % at 10 µM (by protocol) | 86,000 tested, 1.1% active;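 active = viability at or below 30%; inactive = viability above 30%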
bCat KO growth: beta-catenin-lacking colon tumor cell growth suppression; AID 818; HCT116 beta-catenin knockout viability, CellTiter-Glo, 60 h; active compounds read low; viability, % at 10 µM; 140,000 tested, 1.5% active;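 active = viability at or under a set limit, the compound median less 4 SD, cut at about 6% in these data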
PTEN del growth: suppresses growth of cells with PTEN deletion. HCT116 PTEN-null viability, CellTiter-Glo, 60 h; active compounds read low. viability, % at 10 µM. 140,000 tested, 1.2% active. AID 827;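 active = viability at or below a set limit, 4 SD under the median of all tested compounds, cut at about 3.7% in these data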;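 also: PTEN knockout HCT116 line with beta catenin targeted HCT116 as companion control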
Fibroblast inh: blocks proliferation of human lung fibroblasts; 85,000 tested, 1.1% active; viability, % at 10 µM; LL 47 human lung fibroblast viability, ATP luminescence; active compounds read low;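 active = viability at or below 50% in the single dose screen; inactive = viability above 50%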;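 also: compound exposure lasted 72 h before the ATP readout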
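Benchmarks: Cell-only wells, no compound | Test system: LL 47 human lung fibroblasts, passage 12 or lower | Input: 1,150 cells/well | Measured by: CellTiter-Glo luminescence measuring cellular ATP | Medium: IMEM, 15% FBS supplement | Schedule: Overnight attachment after seeding, then 72 h compound exposure at 37 °C | Doses: Compound addition at 0.1% DMSO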
H69AR growth 86K: growth inhibitors of human H69AR lung tumor cells. AID 598. 85,000 tested, 6% active. viability, % at 10 µM. H69AR lung tumor viability, ATP luminescence, 72 h; active compounds read low;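 active = viability at or below 40%; inactive = viability above 40%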;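 also: multidrug resistant small cell line overexpressing MRP-1 efflux transporter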
Hits are given with their value; . = inactive; / = no result shown. The full list was thinned out, with hits kept by preference.

SMILES | HUVEC inhibit | bCat KO growth | PTEN del growth | Fibroblast inh | H69AR growth 86K
COc1ccc2c(c1)c(=O)c(C(=O)c1ccc(F)cc1)cn2CC(=O)Nc1ccc(F)cc1 | / | . | . | / | /
Cc1nn2c(-c3cccc(NC(=O)CSc4nc5ccccc5o4)c3)nnc2c2ccccc12 | . | . | . | . | 9.6
CC(=O)CSc1nc2ccccc2o1 | . | . | . | . | .
c1ccc(-c2noc(-c3ccc4c(c3)OCO4)n2)nc1 | 29 | . | . | . | 23
CN(C)C(=O)c1ccc(NC(=O)c2cccnc2)cc1 | . | . | . | . | 39
Cc1ccc(NC(=O)c2cc(NC(=O)c3ccco3)ccc2N2CCOCC2)cc1 | . | . | . | . | .
COc1ccc2nc(NC(C)=O)sc2c1 | . | . | . | . | .
O=C(CSc1n[nH]c(-c2ccccc2)n1)c1ccc(O)c(O)c1 | . | . | . | . | 27
N#C/C(=C/c1ccc(Br)o1)C(N)=O | . | . | . | . | 33
COc1ccc(-c2nc3ccc([N+](=O)[O-])cc3[nH]2)cc1 | / | . | . | / | /
O=C(Nc1ccc2nc(-c3ccco3)c(-c3ccco3)nc2c1)N1CCCCCC1 | / | . | . | / | /
CCCCNS(=O)(=O)c1ccc2nc(-c3cccnc3)cc(C(=O)NC3CC3)c2c1 | / | 0.3 | 0.4 | / | /
CC1=NOC(=O)/C1=C/c1ccc(N(C)C)cc1 | / | . | . | / | /
CCOC(=O)c1cnn2c(C)cc(-c3ccccc3)nc12 | . | . | . | . | .
Cc1cc(=O)[nH]c2ccc(Cl)cc12 | 24 | . | . | . | .
CCn1cc([N+](=O)[O-])c(C(=O)Nc2nc(-c3ccc(C)c(C)c3)c(C)s2)n1 | / | . | . | / | /
CN1CCN(C(=O)c2ccc(COc3ccc(Cl)cc3Cl)cc2)CC1 | 12.9 | . | . | . | .
Cc1ccc(S(=O)(=O)CCSc2nc(C)cc(C(F)(F)F)c2C#N)cc1 | . | . | . | . | 1.6
CCn1cc([N+](=O)[O-])c(C(=O)Nc2nc(-c3ccc(C)cc3)c(C)s2)n1 | / | . | 3.3 | / | /
CCS(=O)(=O)CCSc1nc2ccccc2o1 | . | . | . | . | .
O=[N+]([O-])c1ccc(-n2nnnc2-c2ccccc2)c([N+](=O)[O-])c1 | / | 0.6 | 0.6 | / | /
CCN(CC)S(=O)(=O)c1ccc(C)c(NC(=O)CSc2ncc(C(F)(F)F)cc2Cl)c1 | / | . | . | / | /
CC(=O)c1ccc(NC(=O)Nc2cccc(Cl)c2)cc1 | . | . | . | . | 5.0
COc1ccc(NC(=O)CSc2nc3ccccc3c(=O)n2-c2ccc3c(c2)OCO3)c(OC)c1 | . | . | . | . | 9.4
COC(=O)CC/C(O)=C1\C(=O)CC(C)(C)CC1=Nc1ccccc1OC | . | . | . | . | 29
SMILES | HUVEC inhibit | bCat KO growth | PTEN del growth | Fibroblast inh | H69AR growth 86K
CCSc1ncnc2c1sc1nc(-c3ccco3)c3c(c12)CC(C)(C)OC3 | . | . | . | . | .
COc1ccc(Cn2c(CCC(=O)Nc3ccc(C)c(C)c3)nc3cccnc32)cc1 | . | . | . | . | 37
Cc1ccccc1OCC(=O)OCC(=O)Nc1cc(C(F)(F)F)ccc1N1CCOCC1 | / | . | . | / | /
CCc1ccc2[nH]c(=O)c(CN(Cc3ccccc3)C(=O)Nc3ccccc3OC)cc2c1 | . | . | . | 49 | 39
CN1CCN(Cc2cc(COCc3ccccc3)c3cccnc3c2O)CC1 | . | 1.1 | 0.8 | 2.8 | 1.8
Cc1cc(NC(=O)C2CCCC2)nc2c1c(=O)oc1ccccc12 | . | . | . | . | 37.0
Cc1cccc(NC2=C(NC(=O)c3ccccc3)C(=O)c3ccccc3C2=O)c1 | / | 3.6 | . | / | /
O=C(NCc1ccccc1)[C@@H]1C[C@H]1[C@@H](NP(=O)(c1ccccc1)c1ccccc1)c1ccccc1 | / | . | . | / | /
CN1CCN(c2ccc(Cl)cc2NC(=O)c2nn(-c3ccccc3)c(=O)c3ccccc23)CC1 | . | . | . | . | 4.9
COc1ccc(CN(CCC(c2ccccc2)c2ccc(OC(C)C)cc2)C(=O)CCl)cc1OC (centres undefined) | / | 1.5 | 1.5 | / | /
CN(C)CCNC(=O)c1ccc(COc2ccc(Cl)cc2Cl)cc1 | 2.4 | 3.1 | 1.6 | 24.6 | 1.4
C=C(C)COc1ccc(-c2nc(N)ncc2Oc2ccc(OC)cc2)c(O)c1 | . | . | . | . | .
COc1ccc(OC)c(NC(=O)C2COc3ccccc3O2)c1 (centres undefined) | . | . | . | . | .
Cc1ccc2oc(-c3ccc(NC(=O)CC(C)C)cc3)nc2c1 | . | . | . | . | .
O=c1c2ccsc2ncn1Cc1cccc(C(F)(F)F)c1 | / | . | . | / | /
COc1ccc(OCCNC(=O)c2ccccc2OCC(=O)Nc2ccc(NC(C)=O)cc2)cc1 | / | . | . | / | /
Cc1occc1-c1nnc(SCC(=O)Nc2nc(C(C)(C)C)cs2)o1 | . | . | . | . | .
Cc1nc2ccc(S(=O)(=O)N(C)CC(=O)N3CCc4ccccc43)cc2s1 | . | . | . | . | .
Cc1ccc(-c2nnc(SCC(=O)N3CCN(c4ccccc4)CC3)o2)cc1 | . | . | . | . | .
COc1cccc(C(=O)Nc2cccc(-c3nnc(-c4ccccc4)o3)c2)c1 | . | / | / | / | 17
CCCCc1ccc(N=N/C(C(=O)Nc2cc(OC)c(NC(C)=O)cc2OC)=C(/C)O)cc1 | / | . | . | / | /
Oc1ccc(Br)cc1-c1cc(-c2ccc(Cl)cc2)n[nH]1 | 8.1 | 3.7 | 3.3 | 39 | .
CCOc1ccccc1C(=O)N1CCC(n2nnc3cc(C(F)(F)F)ccc32)CC1 | . | . | . | . | 38.9
COc1ccc(/C=N/n2c(=O)[nH]c3c([nH]c4ccc(Br)cc43)c2=O)cc1CN1CCOCC1 | / | . | . | / | /
CCCCOc1ccc(-c2nc(=S)[nH][nH]2)cc1 | . | . | . | . | 19.1
SMILES | HUVEC inhibit | bCat KO growth | PTEN del growth | Fibroblast inh | H69AR growth 86K
CCCCNc1nc(N(C)c2ccccc2)nc(-n2ccnc2)n1 | . | . | . | . | 33
O=C(Nc1cc([N+](=O)[O-])ccc1Cl)C(Sc1ccccc1)c1ccccc1 (centres undefined) | / | . | . | / | /
Cc1cccc(-c2nnc3n2N=C(c2ccc(Br)cc2)CS3)c1 | . | / | / | . | .
Cn1c(=O)c2c(nc(Br)n2CC(=O)C23CC4CC(CC(C4)C2)C3)n(C)c1=O | . | . | . | . | 32
Cc1ccc(Cn2ncc(Cl)c(Cl)c2=O)cc1 | / | 2.7 | 1.7 | / | /
COC(=O)[C@H](CCSC)NC(=O)Nc1ccc(OC)c(Cl)c1 | . | . | . | . | .
Cc1ccc(S(=O)(=O)CCC(=O)OCc2ccc(Cl)cc2)cc1 | / | . | . | / | /
CCOc1cccc(C(=O)Nc2cccc(-c3nnc(-c4ccc(C)cc4)o3)c2)c1 | 17 | 1.7 | 3.1 | 37 | /
O=S(=O)(Cc1cc(-c2ccc(Cl)cc2)no1)c1ccccc1 | / | . | . | / | /
Clc1ccc(C2=Nn3c(nnc3-c3n[nH]c4c3CCC4)SC2)cc1 | . | . | . | . | 15.0
